The list is not random: actives were taken first. Their share in the collection is about 3.3%.
ATG4B inhibitor = blocks human ATG4B protease cleavage of LC3 substrate | Q9Y4P1 | ATG4B cleavage of LC3-PLA2, NBD-HPC fluorescence, 1 h | inhibition, % at 8.33 µM | 340,000 tested, 0.51% active | AID 504462; in the data active means inhibition above about 40%
Arrestin-AP2 inh = human beta-arrestin and AP2 interaction inhibition. inhibition, % at 10 µM. 340,000 tested, 0.31% active. FITC-arrestin peptide / GST-AP2 beads, flow cytometry; AP2 beta2 appendage carries R879A mutation;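 active means inhibition above a set limit, near 3 SD of compounds lacking own fluorescence, cut at about 54% in these data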;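 further: plate controls were DMSO wells for no effect and 5 µM unlabelled arrestin peptide for full effect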
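test system = AP2 appendage R879A on GSH beads | buffer or medium = PBS plus Tween 20 (0.05%) and BSA (0.1%) | incubation = 12 min plus 1 h, RT | detection = bead flow cytometry, FITC channel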
Myeloid diff 2 = myeloid differentiation induction | 360,000 tested, 1% active | calls only at 10 µM | ER-HoxA9 myeloid progenitors, lysozyme-GFP differentiation, flow cytometry | AID 624256;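 active means normalized GFP-positive differentiation at or above the plate's own cutoff, the solvent-only control mean plus 3 SD; inconclusive means no clear call, values can overlap the other calls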;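 further: cells exposed to compound for four days before flow analysis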
CendR NRP1 mod = alters CendR peptide binding to human NRP-1. O14786. FAM-RPARPAR peptide binding to NRP-1, fluorescence polarization. inhibition, % at 25 µM. 360,000 tested, 0.85% active. AID 602438;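 active means inhibition or corrected inhibition above about 18%, plus a signal ratio from 0.5 to 1.5, limit read from the data, passing the limit was not always enough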
Granule exo inh = blocks lytic granule exocytosis; AID 651702; TALL-104 LAMP-1 surface exposure, flow cytometry; cells stimulated with thapsigargin and PMA; inhibition, % at 10 µM; 360,000 tested, 0.66% active;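 active means inhibition above about 55%, limit read from the data; inconclusive means no clear call, values can overlap the other calls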
ABCB6 inh MLPCN = inhibitors of human ABC transporter ABCB6; 360,000 tested, 0.19% active; Q9NP58; fluorescence ratio to DMSO, % at 10 µM; K562-ABCB6 porphyrin accumulation, flow cytometry, 1 h; stronger effect = lower value;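 active means fluorescence ratio to DMSO below 75%, the collection mean minus 3 SD; inconclusive means too few cells collected in the well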;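 further: signal is porphyrin accumulated inside mitochondria; 100% equals median channel fluorescence of DMSO control wells; lower ratio means ABCB6 inhibition with less porphyrin fluorescence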
Target sequence (Q9NP58 whole entry, looked up): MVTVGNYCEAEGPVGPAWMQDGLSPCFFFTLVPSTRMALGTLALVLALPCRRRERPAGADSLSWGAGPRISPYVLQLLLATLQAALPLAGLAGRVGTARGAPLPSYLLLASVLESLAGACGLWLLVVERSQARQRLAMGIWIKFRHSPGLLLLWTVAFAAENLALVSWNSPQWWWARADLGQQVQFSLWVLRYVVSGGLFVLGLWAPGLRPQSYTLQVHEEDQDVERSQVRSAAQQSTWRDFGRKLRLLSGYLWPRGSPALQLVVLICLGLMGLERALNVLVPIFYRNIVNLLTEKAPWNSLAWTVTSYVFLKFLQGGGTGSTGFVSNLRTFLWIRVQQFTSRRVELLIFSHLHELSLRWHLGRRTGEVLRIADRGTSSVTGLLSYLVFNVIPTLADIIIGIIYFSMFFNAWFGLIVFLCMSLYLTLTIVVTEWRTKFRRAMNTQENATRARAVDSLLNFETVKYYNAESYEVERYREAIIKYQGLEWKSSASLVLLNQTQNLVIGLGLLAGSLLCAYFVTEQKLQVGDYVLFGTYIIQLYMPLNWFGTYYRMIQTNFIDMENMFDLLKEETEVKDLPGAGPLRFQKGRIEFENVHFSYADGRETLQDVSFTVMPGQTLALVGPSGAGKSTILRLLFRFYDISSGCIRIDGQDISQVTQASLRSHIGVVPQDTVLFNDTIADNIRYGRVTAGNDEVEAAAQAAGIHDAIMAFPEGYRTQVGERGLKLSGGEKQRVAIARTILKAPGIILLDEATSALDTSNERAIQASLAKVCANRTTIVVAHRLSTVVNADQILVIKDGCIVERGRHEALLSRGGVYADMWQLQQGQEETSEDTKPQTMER
Granule exo CP1 = lytic granule exocytosis inhibition; shares compounds with Granule exo inh; 1,500 tested, 11% active; inhibition, % at 10 µM; TALL-104 cells, LAMP-1 externalization, flow cytometry; stimulated with PMA plus thapsigargin; in the data active means inhibition above about 60%;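 further: 0% = stimulated vehicle wells and 100% = unstimulated wells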
Numbers without * were called inactive; i = inactive; ? = inconclusive; nt = not tested or not shown.

SMILES	ATG4B inhibitor	Arrestin-AP2 inh	Myeloid diff 2	CendR NRP1 mod	Granule exo inh	ABCB6 inh MLPCN	Granule exo CP1
C[N+]1(C)C2CC(OC(=O)[C@H](CO)c3ccccc3)CC1C1OC12 (stereo partly drawn)	2	4	i	-5	-2	103	nt
Brc1ccc(-[n+]2c(-c3ccccc3)cc(-c3ccccc3)cc2-c2ccccc2)cc1	38	2	i	9	-3	92	nt
Cc1ccc(OCC(=O)N2CCN(C3CCC(c4ccccc4)CC3)CC2)cc1 (stereo not drawn)	-5	-64	i	14	95*	106	-2
O=c1c2ccccc2nc(-c2ccccc2)n1-c1ccccc1	7	-4	?	1	3	100	nt
COc1ccc(CC(=O)N(CCN(C)C)CC2CCCN(Cc3ccccc3F)C2)cc1 (stereo not drawn)	5	3	i	-10	63*	95	-12
C=CCn1c(O)c(/C(C)=N/N2CCCCC2)c(=O)[nH]c1=O	-1	5	i	-7	-7	100	nt
CC(Cc1ccccc1)NCC(=O)Nc1cc(N(C)C)nc2ccccc12 (stereo not drawn)	2	7	i	-9	62*	91	-14
c1cc2c(cc1N1CCCCC1)C1CC2CCN1 (stereo not drawn)	-6	19	i	-6	-3	99	nt
C1CN(P2(N3CC3)=NP(N3CC3)(N3CC3)=NP(N3CC3)(N3CC3)=N2)CCO1 (stereo not drawn)	nt	nt	i	-4	-4	96	nt
CN1CCC(O)(c2cccs2)C(C(=O)c2cccs2)C1 (stereo not drawn)	-4	28	i	6	75*	101	-11
CCOC(=O)[C@]12Cc3cc(N(C)C)ccc3[C@H]1N(Cc1ccccc1)C(=O)c1ccccc12	19	-6	i	13	-4	98	nt
COC(=O)c1ccc(NC(=O)CSc2nc3ccc(N4C(=O)C5C6C=CC(C6)C5C4=O)cc3s2)cc1 (stereo not drawn)	-12	-6	i	8	81*	92	85*
Cc1cccc(NP(=O)(Oc2ccccc2)Oc2ccccc2)c1C	16	-3	i	6	58*	100	-11
CCc1ccc(N2C(=O)NC(=O)C(CCc3ccncc3)(CCc3ccncc3)C2=O)cc1	2	-10	i	-9	1	90	nt
CCOC(=O)[C@]12Cc3cc(Cl)ccc3[C@H]1N(C1CCCCC1)C(=O)c1cc(OC)ccc12	nt	nt	i	-2	100*	101	92*
COc1cccc2cc(-c3cc(=O)oc4ccc(OC(=O)N(C)C)cc34)oc12	5	-2	i	-1	13	96	nt
Cc1cc(C)cc(NC(=O)CCNC(=O)N2C[C@H]3C[C@@H](C2)c2cccc(=O)n2C3)c1	-27	6	i	-13	4	100	nt
CC(C)CNC(=O)c1c(N)n(Cc2ccc3c(c2)OCO3)c2nc3ccccc3nc12	-9	9	i	10	56*	102	81*
CCOP(=S)(OCC)N1CC1	-6	0	i	12	19	103	nt
COC(=O)C1=C(c2ccc(-c3ccccc3)c(F)c2)C[C@@H]2CC[C@H]1N2C(=O)N1CCC(O)CC1	-22	4	i	1	-4	88	nt
CCOC(=O)[C@]12Cc3ccc(C)cc3[C@H]1N(C1CCCCC1)C(=O)c1cc(OC)ccc12	nt	nt	?	-10	84*	95	23
COC(=O)C1=C(c2ccc3ccccc3c2)C[C@@H]2CC[C@H]1N2C(=O)N1CCCC1	1	4	i	7	0	99	nt

Bioassay records as filed in PubChem.
